Test results taken from ChEMBL document CHEMBL1671683, “Activity of linezolid in an in vitro pharmacokinetic-pharmacodynamic model using different dosages and Staphylococcus aureus and Enterococcus faecalis strains with and without a hypermutator phenotype” (Antimicrob Agents Chemother, 2010).

What was measured:
Enterococcus faecalis [1] = assay: Bactericidal activity against 12 hrs peripheral compartment culture samples of Enterococcus faecalis ATCC 29212 in two-compartment pharmacokinetic/pharmacodynamic model assessed as effect on bacterial count at 600 mg, bid administered as 0.5 hr infusion; type: functional
Procedure, shortened: (§1)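 Two-compartment hollow-fibre model in cation-adjusted, protein-free MH broth, 37°C. Linezolid given as simulated 0.5-h infusion twice daily. Inoculum grown 18 h, concentrated 50-fold and placed in the peripheral compartment 3 h before t0. Peripheral samples at set times counted by dilution plating. First 10-fold dilution not plated, limiting detection to 2–3 log10 CFU/ml. Δlog CFU/ml taken from t0 count. Duplicates.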

Enterococcus faecalis [2] = assay: Bactericidal activity against 13 hrs peripheral compartment culture samples of Enterococcus faecalis ATCC 29212 in two-compartment pharmacokinetic/pharmacodynamic model assessed as effect on bacterial count at 600 mg, bid administered as 0.5 hr infusion; type: functional
Procedure, shortened: (§2)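 An 18-h culture concentrated 50-fold was injected into the peripheral compartment 3 h pre-sampling (~10^8 CFU/ml E. faecalis, 10^9 S. aureus). Counts came from dilution plating (detection limit 2–3 log10 CFU/ml), expressed as Δlog CFU/ml from treatment start. Run in duplicate.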

Enterococcus faecalis [3] = assay: Bactericidal activity against 1 hr peripheral compartment culture samples of Enterococcus faecalis Ef1497 in two-compartment pharmacokinetic/pharmacodynamic model assessed as effect on bacterial count at 600 mg, bid administered as 0.5 hr infusion; type: functional; procedure, shortened: as §1
Enterococcus faecalis [4] = assay: Bactericidal activity against 14 hrs peripheral compartment culture samples of Enterococcus faecalis Ef1497 in two-compartment pharmacokinetic/pharmacodynamic model assessed as effect on bacterial count at 800 mg, bid administered as 0.5 hr infusion; type: functional; procedure, shortened: as §2
Enterococcus faecalis [5] = assay: Bactericidal activity against 24 hrs peripheral compartment culture samples of Enterococcus faecalis Ef1497 MutM3 in two-compartment pharmacokinetic/pharmacodynamic model assessed as effect on bacterial count at 200 mg, bid administered as 0.5 hr infusion; type: functional; procedure, shortened: as §2
[6] = Residual concentration at the end of the administration interval in two-compartment pharmacokinetic/pharmacodynamic model at 200 mg, bid administered as 0.5 hrs infusion; type: ADME; conditions: iv, read-out: Drug uptake
[7] = AUC in two-compartment pharmacokinetic/pharmacodynamic model at 800 mg, bid administered as 0.5 hrs infusion; type: ADME; conditions: iv
[8] = Total clearance in two-compartment pharmacokinetic/pharmacodynamic model at 800 mg, bid administered as 0.5 hrs infusion; type: ADME, organism-based; conditions: iv
[9] = Volume of distribution at steady state in two-compartment pharmacokinetic/pharmacodynamic model at 200 mg, bid administered as 0.5 hrs infusion; type: ADME, organism-based; conditions: iv, read-out: Vdss
Staphylococcus aureus = assay: Bactericidal activity against 13 hrs peripheral compartment culture samples of Staphylococcus aureus RN4220 in two-compartment pharmacokinetic/pharmacodynamic model assessed as effect on bacterial count at 600 mg, bid administered as 0.5 hr infusion; type: functional; procedure, shortened: as §2
[10] = tested on: Staphylococcus aureus subsp. aureus RN4220; assay: ABBC (0 to 24 hrs) in Staphylococcus aureus RN4220 MutS2 in two-compartment pharmacokinetic/pharmacodynamic model at 600 mg, bid administered as 0.5 hr infusion for 2 days
Procedure, shortened: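 Hollow-fibre two-compartment model in cation-adjusted, protein-free MH broth at 37°C. Human total-plasma linezolid profile simulated as 0.5-h infusion every 12 h for 48 h. Concentrated 18-h culture injected into the peripheral compartment 3 h before first sample, giving about 10^8 (E. faecalis) or 10^9 (S. aureus) CFU/ml. Viable counts by dilution plating over 0–24 h. Area indices calculated versus growth control curve. Duplicate runs.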

[11] = Residual concentration at the end of the administration interval in two-compartment pharmacokinetic/pharmacodynamic model at 600 mg, bid administered as 0.5 hr infusion over 24 hrs; type: ADME; conditions: in vivo, iv
[12] = Mean residence time in two-compartment pharmacokinetic/pharmacodynamic model at 800 mg, bid administered as 0.5 hr infusion over 24 hrs; type: ADME, organism-based; conditions: in vivo, iv
[13] = AUC in two-compartment pharmacokinetic/pharmacodynamic model at 800 mg, bid administered as 0.5 hr infusion over 24 hrs; type: ADME; set-up: time < 24 hr, dose 800 mg; conditions: in vivo, iv

For `CC(=O)NC[C@H]1CN(c2ccc(N3CCOCC3)c(F)c2)C(=O)O1` [LINEZOLID], the log10CFU/ml (Enterococcus faecalis [1]) was 0.15, the log10CFU/ml (Enterococcus faecalis [2]) was 0.16 and the log10CFU/ml (Enterococcus faecalis [3]) was -0.05. For the same molecule, the log10CFU/ml (Enterococcus faecalis [4]) was -0.05, the log10CFU/ml (Enterococcus faecalis [5]) was 0.52 and the concentration at 0.5 h [6] was 390 ng/mL. It also gave an AUC at 0.5 h [7] of 38200 ng·h/mL, a clearance [8] of 287 mL/min and a Vd [9] of 120 L. The log10CFU/ml (Staphylococcus aureus) was -0.22, the ABBC [10] was -2.27 log10CFU/ml.hr and the Drug uptake [11] was 1.26 µg/mL. It also gave an MRT [12] of 6.81 h and an AUC at 24 h [13] of 47700 ng·h/mL.
